Test results from ChEMBL document CHEMBL4316656, “Antitrypanosomal Activity of Acetogenins Isolated from the Seeds of Porcelia macrocarpa Is Associated with Alterations in Both Plasma Membrane Electric Potential and Mitochondrial Membrane Potential” (J Nat Prod, 2019).
Calls of active or inactive are those of the source. The rule behind the calls is not given here.

How the values were obtained:
Trypanosoma cruzi [1] = assay: Antitrypanosomal activity against Trypanosoma cruzi trypomastigotes measured after 24 hrs by resazurin dye based assay; format: functional, organism-based
Summary of the method: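 Cell-derived trypomastigotes, 1 × 10^6/well, exposed 24 h at 37 °C; viability by resazurin read at 570 nm; benznidazole as standard; IC50 calculated.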

Trypanosoma cruzi [2] = assay: Antitrypanosomal activity against Trypanosoma cruzi amastigotes infected in peritoneal macrophages (unknown origin) measured after 48 hrs by resazurin dye based assay; format: functional, organism-based
Trypanosoma cruzi [3] = assay: Induction of mitochondrial membrane potential depolarization in Trypanosoma cruzi trypomastigotes at antitrypanosomal IC50 measured after 2 hrs by JC1 dye based flow cytometry; format: functional, organism-based
Trypanosoma cruzi [4] = assay: Induction of reactive oxygen species generation in Trypanosoma cruzi trypomastigotes at antitrypanosomal IC50 measured after 60 to 120 mins by H2DCFDA dye based fluorescence assay; format: organism-based; conditions: in vitro
Summary of the method: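 Trypomastigotes incubated with compound at IC50 for 60 and 120 min, then 20 μM H2DCFDA 15 min at 37 °C; fluorescence ex 485/em 520 nm; 10 mM sodium azide positive control, untreated negative; compound background and DMSO controls.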

[5] = Selectivity index, ratio of CC50 for mouse L929 cells to IC50 for Trypanosoma cruzi trypomastigotes; format: toxicity; conditions: read-out: Ratio CC50/IC50
Summary of the method: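 Ratio of the mammalian CC50 (L929, MTT, 48 h) to the IC50 against trypomastigotes (resazurin, 24 h).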

[6] = Cytotoxicity against mouse L929 cells measured after 48 hrs by MTT assay; format: cell-based
Summary of the method: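 NCTC clone L929 cells, 6 × 10^4/well, incubated with compound 48 h at 37 °C; viability by MTT at 570 nm; CC50 taken as 50% cytotoxic concentration; highest concentration 200 μM.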

Trypanosoma cruzi [7] = assay: Induction of mitochondrial membrane potential depolarization in Trypanosoma cruzi trypomastigotes at antitrypanosomal IC50 measured after 2 hrs by DAPI/Mito tracker red dye based fluorescence microscopic analysis; format: functional, organism-based
Summary of the method: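 Treated trypomastigotes costained with 10 μM DAPI and 1 μM MitoTracker Red CM-H2XROS, 30 min at 37 °C in the dark, then fluorescence microscopy; CCCP positive control, untreated parasites as reference.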

Trypanosoma cruzi [8] = assay: Induction of plasma membrane electric potential depolarization in Trypanosoma cruzi trypomastigotes at antitrypanosomal IC50 measured after 60 mins by DiSBAC2(3) dye based flow cytometry; format: functional, organism-based
Summary of the method: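 Trypomastigotes (2 × 10^6/well) exposed at IC50 for 60 min at 37 °C, then 0.2 μM DiSBAC2(3) added and read by flow cytometry; gramicidin D 0.5 μg/mL defined 100%, untreated 0%; at least two independent assays in duplicate.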

[9] = Selectivity index, ratio of CC50 for mouse L929 cells to IC50 for Trypanosoma cruzi amastigotes infected in peritoneal macrophages (unknown origin); format: toxicity; conditions: read-out: Ratio CC50/IC50
Summary of the method: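 Ratio of the L929 CC50 (MTT, 48 h) to the intracellular amastigote IC50 (infected peritoneal macrophages, 48 h).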

Trypanosoma cruzi [10] = assay: Antitrypanosomal activity against Trypanosoma cruzi amastigotes infected in peritoneal macrophages (unknown origin) assessed as elimination of parasite at 100 uM by optical microscopic analysis; format: functional, organism-based
Summary of the method: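 Peritoneal macrophages infected with T. cruzi trypomastigotes (ratio 10:1) and treated at 100 μM. Infected untreated macrophages served as control. Parasite clearance was judged by optical microscopy at 1000× magnification.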

Trypanosoma cruzi [11] = assay: Disruption of plasma membrane integrity in Trypanosoma cruzi trypomastigotes at antitrypanosomal IC50 measured after 120 mins by Sytox green dye based fluorescence assay; format: functional, organism-based
Summary of the method: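 Trypomastigotes (2 × 10^6/well) with 1 μM SYTOX Green, compound at IC50, fluorescence followed 120 min at ex 485/em 520 nm; 0.5% Triton X-100 gives maximal permeabilization; compound background and DMSO controls; duplicates, at least two independent assays.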

[12] = Trypanosoma cruzi, 24 h, read-out: IC50
[13] = Trypanosoma cruzi, 48 h, read-out: IC50

IC50 (Trypanosoma cruzi [1]) | IC50 (Trypanosoma cruzi [2]) | IC50 (Trypanosoma cruzi [1]; [12]) | IC50 (Trypanosoma cruzi [2]; [13]) | Compound | Activity (Trypanosoma cruzi [3]) | Activity (Trypanosoma cruzi [4]) | selectivity ratio [5] | CC50 at 48 h [6] | Activity (Trypanosoma cruzi [7]) | Activity (Trypanosoma cruzi [8]) | selectivity ratio [9] | Activity (Trypanosoma cruzi [10]) | Activity (Trypanosoma cruzi [11])
Not Active | Not Active | – | – | CCCCCCCCCCCCCCCCCC(=O)O [STEARIC ACID] | – | – | – | – | – | – | – | – | –
– | – | 0.4 µM | 23 µM | C=CCCCCCCC#CCCCCCCCCCCC1=C(O)C(=C)OC1=O | Active | Non-Toxic | 200 | 80 µM | Active | Active | 3.5 | Active | inactive
– | Not Active | 27.6 µM | – | CCCCCCCCC#CCCCCCCCC(=O)O | – | – | > 7.2 | > 200 µM | – | – | – | – | –
– | – | 3.6 µM | 27.7 µM | C=CCCCCCCC#CCCCCCCCCCCC1=C(O)[C@@H](C)OC1=O | Active | Non-Toxic | > 55.6 | > 200 µM | Active | Active | > 7.2 | Active | inactive
– | – | 7.8 µM | 58.3 µM | C=CCCCCCCC#CCCCCCCCCCC[C@@H]1C(=O)O[C@H](C)[C@@H]1O | – | – | > 25.6 | > 200 µM | – | – | > 3.4 | – | –
Not Active | Not Active | – | – | CCCCCCCCCCCCCCCCCCCC[C@@H]1C(=O)O[C@H](C)[C@@H]1O | – | – | – | – | – | – | – | – | –

Compound | IC50 (Trypanosoma cruzi [1]) | IC50 (Trypanosoma cruzi [2]) | IC50 (Trypanosoma cruzi [1]; [12]) | IC50 (Trypanosoma cruzi [2]; [13]) | Activity (Trypanosoma cruzi [3]) | Activity (Trypanosoma cruzi [4]) | selectivity ratio [5] | CC50 at 48 h [6] | Activity (Trypanosoma cruzi [7]) | Activity (Trypanosoma cruzi [8]) | selectivity ratio [9] | Activity (Trypanosoma cruzi [10]) | Activity (Trypanosoma cruzi [11])
O=C(Cn1ccnc1[N+](=O)[O-])NCc1ccccc1 [BENZNIDAZOLE] | – | – | 5.5 µM | 18.7 µM | – | – | – | – | – | – | – | – | –
